Experiments:
[1] = tested on: Rattus norvegicus; test: Reduction in circulating lymphocytes count in Lewis rat at 5 mg/kg, po measured at 4 hrs by hematology analyzer based analysis; assay type: functional; design: scale not given: the % may be the effect or the level left
Method in brief: (§1)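 Lewis rats (n = 2−4) dosed orally; whole-blood lymphocyte counts taken 4 h and 24 h after dosing and reduction expressed versus vehicle-treated rats. Significance by ANOVA with Dunnett's test (p < 0.05 vs vehicle). Blood levels of parent and phosphate metabolite measured at the same time points in this PK/PD screen.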

[2] = Drug concentration in Lewis rat blood assessed as concentration of parent compound at 5 mg/kg, po measured at 4 hrs by LC-MS/MS analysis; assay type: ADME, organism-based; settings: read-out: Ct
Method in brief: (§2)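 Lewis rats (n = 2−4) dosed orally at 0.5, 1, 2 or 5 mg/kg; blood parent and phosphate metabolite concentrations and lymphocyte counts taken 4 and 24 h post-dose; phosphate-to-parent ratio from 24 h levels; significance versus vehicle by ANOVA with Dunnett's test.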

[3] = Reduction in circulating lymphocytes count in Lewis rat at 5 mg/kg, po measured at 24 hrs by hematology analyzer based analysis; assay type: ADME, organism-based; design: scale not given: the % may be the effect or the level left; settings: in vivo; method in brief: as §1
[4] = Drug concentration in Lewis rat blood assessed as concentration of parent compound at 5 mg/kg, po measured at 24 hrs by LC-MS/MS analysis; assay type: ADME, organism-based; method in brief: as §2
[5] = Pulmonary toxicity in Lewis rat assessed as fold elevation of BAL protein content at 5 mg/kg, po by chemistry analyzer based analysis relative to control; assay type: organism-based; settings: in vivo
Method in brief: (§3)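 Lewis rats dosed orally; bronchoalveolar lavage protein measured at study end, expressed as fold over vehicle control.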

[6] = tested on: Rattus norvegicus; test: Reduction in circulating lymphocytes count in Lewis rat at 2 mg/kg, po measured at 4 hrs by hematology analyzer based analysis; assay type: functional; design: scale not given: the % may be the effect or the level left; method in brief: as §1
[7] = Drug concentration in Lewis rat blood assessed as concentration of parent compound at 2 mg/kg, po measured at 4 hrs by LC-MS/MS analysis; assay type: ADME, organism-based; settings: read-out: Ct; for concentration at 4 h: Lewis, blood; for concentration: in vivo, 2 mg/kg, 4 h; method in brief: as §2
[8] = Reduction in circulating lymphocytes count in Lewis rat at 2 mg/kg, po measured at 24 hrs by hematology analyzer based analysis; assay type: Functional, organism-based; design: scale not given: the % may be the effect or the level left; settings: in vivo; method in brief: as §1
[9] = Drug concentration in Lewis rat blood assessed as concentration of parent compound at 2 mg/kg, po measured at 24 hrs by LC-MS/MS analysis; assay type: ADME, organism-based; settings: in vivo, read-out: Ct; method in brief: as §2
[10] = Ratio of drug metabolism in Lewis rat blood assessed as phosphate ester metabolite to parent drug at 2 mg/kg, po measured at 24 hrs by LC-MS/MS analysis; assay type: ADME, organism-based; settings: in vivo; method in brief: as §2
[11] = Pulmonary toxicity in Lewis rat assessed as fold elevation of BAL protein content at 2 mg/kg, po by chemistry analyzer based analysis relative to control; assay type: organism-based; settings: in vivo; method in brief: as §3
[12] = Cardiotoxicity in human iPSC derived cardiomyocytes assessed as change in heart rate at 1 nM measured over 2 hrs by multi-electrode array relative to control; assay type: toxicity, cell-based; settings: stem cell-derived cardiomyocyte, 0.001 µM
Method in brief: (§4)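 Phosphate metabolite of each compound prepared and tested on cultured human induced pluripotent stem cell-derived cardiomyocytes at 1 and 10 nM; beat rate change averaged over three or more replicates per concentration unless noted (some n = 2).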

[13] = Cardiotoxicity in human iPSC derived cardiomyocytes assessed as change in heart rate at 10 nM measured over 2 hrs by multi-electrode array relative to control; assay type: toxicity, cell-based; settings: stem cell-derived cardiomyocyte, 0.01 µM; method in brief: as §4
[14] = Half life in Lewis rat at 2 mg/kg, po measured at 4 to 72 hrs; assay type: ADME, organism-based; settings: in vivo, time 4-72 hrs; for half-life: Lewis; for t1/2: 2 mg/kg
Method in brief: (§5)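 Half-life estimated from oral-dosing blood PK profiles in Lewis rats sampled at four time points: 4, 24, 48 and 72 h.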

[15] = molecular target: T1, Sphingosine 1-phosphate receptor 1 (Homo sapiens, UniProt P21453); test: Displacement of [33P]-SIP from human recombinant S1P1 expressed in CHO cell membranes measured after 45 mins by TopCount scintillation counting method; design: species or system Cell membrane
[16] = molecular target: T1, Sphingosine 1-phosphate receptor 1; test: Agonist activity at recombinant human S1P1 expressed in CHO cell membranes assessed as stimulation of [35S]-GTPgammaS binding measured after 45 mins by liquid scintillation counting method; assay type: functional, Cell membrane
[17] = molecular target: T1, Sphingosine 1-phosphate receptor 1; test: Agonist activity at human recombinant C-terminal GFP-fused S1P1 expressed in CHO cells assessed as induction of receptor internalization incubated for 50 mins by fluorescence based confocal laser scanning microscopic analysis; assay type: cell-based
[18] = molecular target: T1, Sphingosine 1-phosphate receptor 1; test: Agonist activity at human recombinant S1P1 expressed in CHO cells assessed as stimulation of ERK phosphorylation incubated for 7 mins by microplate reader analysis; assay type: cell-based
[19] = molecular target: Sphingosine 1-phosphate receptor 3 (Homo sapiens, UniProt Q99500); test: Agonist activity at recombinant human S1P3 expressed in CHO cell membranes assessed as stimulation of [35S]-GTPgammaS binding measured after 45 mins by liquid scintillation counting method; assay type: functional, Membrane
[20] = Pulmonary toxicity in Lewis rat assessed as fold elevation of BAL protein content at 10 mg/kg, po by chemistry analyzer based analysis relative to control; assay type: organism-based; settings: in vivo, 2 mg/kg, in the assay text read “2 mg/kg” for “10 mg/kg”; method in brief: as §3
[21] = Reduction in circulating lymphocytes count in Lewis rat at 0.5 mg/kg, po measured at 4 hrs by hematology analyzer based analysis; assay type: ADME, organism-based; design: scale not given: the % may be the effect or the level left; settings: in vivo; method in brief: as §2
[22] = Drug metabolism in Lewis rat blood assessed as parent compound concentration at 0.5 mg/kg, po measured at 4 hrs by LC-MS/MS analysis; assay type: ADME, organism-based; settings: for Ct: in vivo, 0.5 mg/kg, 4 h, BLD = below limit of detection; method in brief: as §2
[23] = Reduction in circulating lymphocytes count in Lewis rat at 0.5 mg/kg, po measured at 24 hrs by hematology analyzer based analysis; assay type: ADME, organism-based; design: scale not given: the % may be the effect or the level left; settings: in vivo; method in brief: as §2
[24] = Drug metabolism in Lewis rat blood assessed as parent compound concentration at 0.5 mg/kg, po measured at 24 hrs by LC-MS/MS analysis; assay type: ADME, organism-based; settings: for concentration at 24 h: Lewis, blood, read-out: Ct; method in brief: as §2
[25] = tested on: Rattus norvegicus; test: Reduction in circulating lymphocytes count in Lewis rat at 1 mg/kg, po measured at 4 hrs by hematology analyzer based analysis; assay type: functional; design: scale not given: the % may be the effect or the level left; method in brief: as §2
[26] = Drug concentration in Lewis rat blood assessed as concentration of parent compound at 1 mg/kg, po measured at 4 hrs by LC-MS/MS analysis; assay type: ADME, organism-based; settings: in vivo, 1 mg/kg, 4 h, BLD = below limit of detection; method in brief: as §2
[27] = Reduction in circulating lymphocytes count in Lewis rat at 1 mg/kg, po measured at 24 hrs by hematology analyzer based analysis; assay type: organism-based; design: scale not given: the % may be the effect or the level left; settings: in vivo; method in brief: as §2
[28] = Drug metabolism in Lewis rat blood assessed as concentration of parent compound at 1 mg/kg, po measured at 24 hrs by LC-MS/MS analysis; assay type: ADME, organism-based; settings: Lewis, blood, read-out: Ct; method in brief: as §2
[29] = Half life in Lewis rat at 1 mg/kg, po measured at 4 to 72 hrs; assay type: ADME, organism-based; settings: in vivo, time 4-72 hrs; method in brief: as §5
[30] = Pulmonary toxicity in Lewis rat assessed as fold elevation of BAL protein content at 1 mg/kg, po by chemistry analyzer based analysis relative to control; assay type: organism-based; settings: in vivo; method in brief: as §3
[31] = Drug metabolism in Lewis rat blood assessed as phosphate ester metabolite to parent ratio at 1 mg/kg, po measured at 24 hrs by LC-MS/MS analysis; settings: in vivo

T1 sequence (P21453 whole entry): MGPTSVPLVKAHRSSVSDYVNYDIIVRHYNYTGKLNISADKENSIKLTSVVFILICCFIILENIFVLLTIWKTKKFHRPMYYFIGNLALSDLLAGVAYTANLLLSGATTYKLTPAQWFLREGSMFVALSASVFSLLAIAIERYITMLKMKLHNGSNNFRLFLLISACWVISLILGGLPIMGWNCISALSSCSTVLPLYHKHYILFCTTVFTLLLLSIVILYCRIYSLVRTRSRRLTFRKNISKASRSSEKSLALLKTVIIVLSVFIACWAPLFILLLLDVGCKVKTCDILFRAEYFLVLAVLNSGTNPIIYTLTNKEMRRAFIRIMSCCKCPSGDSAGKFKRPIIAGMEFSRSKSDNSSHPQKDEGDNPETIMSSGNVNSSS
Chain of Sphingosine 1-phosphate receptor 3 (Q99500 whole entry): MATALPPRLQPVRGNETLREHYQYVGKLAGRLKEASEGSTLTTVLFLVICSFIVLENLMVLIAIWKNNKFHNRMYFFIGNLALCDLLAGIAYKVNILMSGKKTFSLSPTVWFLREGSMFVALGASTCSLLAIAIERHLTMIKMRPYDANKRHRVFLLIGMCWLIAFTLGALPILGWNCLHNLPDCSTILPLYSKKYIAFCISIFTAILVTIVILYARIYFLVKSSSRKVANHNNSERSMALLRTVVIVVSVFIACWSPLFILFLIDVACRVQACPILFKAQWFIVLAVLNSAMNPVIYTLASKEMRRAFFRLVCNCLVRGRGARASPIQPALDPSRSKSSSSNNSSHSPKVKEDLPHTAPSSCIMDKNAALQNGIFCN

Row | SMILES | concentration at 4 h [7] | Activity [8] | concentration [9] | Ratio [10] | fold change (FC) [11] | Activity [12] | Activity [13] | Activity ([6]; 2 mg/kg, 4 h) | other results
1 | CCCCS(=O)(=O)C[C@@H]1CCc2cc([C@H]3CC[C@](N)(CO)C3)ccc2C1 |  |  |  |  |  |  |  |  | Activity [1]: 13%; concentration at 4 h [2]: 44 nM; Activity [3]: 16%; Ct ([4]; in vivo, 5 mg/kg, 24 h, BLD = below limit of detection): Bld; fold change (FC) [5]: 0.8
2 | CCCSCC[C@@H]1CCc2cc([C@H]3CC[C@](N)(CO)C3)ccc2C1 | 193 nM | 73% | 72 nM | 0.17 | 1.1 | -43% | -42% |  | Activity [6]: 63%
3 | COCCCCCC1CCc2cc([C@H]3CC[C@](N)(CO)C3)ccc2C1 (single isomer, unassigned; 23) | 129 nM | 81% | 51 nM | 8.2 | 1.9 | -20% | -40% |  | Activity [6]: 78%; half-life [14]: 15 h
4 | COCCCCCCC1CCc2cc([C@H]3CC[C@](N)(CO)C3)ccc2C1 (stereo in doubt; 25b) |  | 79% | 295 nM | 2.5 | 1.2 | -25% |  | 45% | concentration [7]: 320 nM; t1/2 [14]: 26 h
5 | CCOCCC[C@H]1CCc2cc([C@H]3CC[C@](N)(COP(=O)(O)O)C3)ccc2C1 |  |  |  |  |  |  |  |  | IC50 [15]: 0.04 nM; EC50 [16]: 2.1 nM; EC50 [17]: 0.4 nM; EC50 [18]: 5.2 nM; EC50 [19]: > 1000 nM
6 | COCCCC1CCc2cc([C@H]3CC[C@](N)(CO)C3)ccc2C1 (stereo in doubt; 22b) |  | 66% | 86 nM | 0.9 | 1.6 | -20% | -25% | 62% | concentration [7]: 215 nM; t1/2 [14]: 14 h
7 | COCCCCCCC1CCc2cc([C@H]3CC[C@](N)(CO)C3)ccc2C1 (stereo in doubt; 25a) | 265 nM | 84% | 69 nM | 3.9 | 1.7 | -16% | -32% | 70% | half-life [14]: 31 h
8 | COCCCCC1CCc2cc([C@H]3CC[C@](N)(CO)C3)ccc2C1 (stereo in doubt; 13b) |  | 78% | 78 nM | 0.77 |  | -15% | -29% | 65% | concentration [7]: 271 nM; half-life [14]: 16 h; fold change (FC) [20]: 2.1
9 | CCCCCSC[C@@H]1CCc2cc([C@H]3CC[C@](N)(CO)C3)ccc2C1 |  |  |  |  |  |  |  |  | Activity [21]: 0%; Ct [22]: Bld; Activity [23]: 63%; concentration at 24 h [24]: < 31 nM
10 | CCCSCCC1CCc2cc([C@H]3CC[C@](N)(CO)C3)ccc2C1 (single isomer, unassigned) |  |  |  |  |  | -26% | -61% |  | Activity [21]: 0%; concentration at 4 h ([22]; Lewis, blood, read-out: Ct): 43 nM; Activity [23]: 60%; concentration at 24 h [24]: 20 nM
11 | COCCCCC[C@@H]1CCc2cc([C@H]3CC[C@](N)(COP(=O)(O)O)C3)ccc2C1 |  |  |  |  |  |  |  |  | IC50 [15]: 0.016 nM; EC50 [16]: 2.1 nM; EC50 [17]: 4.9 nM; EC50 [18]: 2.7 nM; EC50 [19]: > 1000 nM
12 | CCCCSCC1CCc2cc([C@H]3CC[C@](N)(CO)C3)ccc2C1 (single isomer, unassigned) | 138 nM | 44% | 110 nM | 0.23 | 1.1 | -14% | -25% |  | Activity [6]: 20%
13 | CCCOCCOC[C@@H]1CCc2cc([C@H]3CC[C@](N)(CO)C3)ccc2C1 |  |  |  |  |  |  |  |  | Activity [1]: 72%; concentration at 4 h [2]: 360 nM; Activity [3]: 70%; concentration at 24 h ([4]; Lewis, blood, read-out: Ct): 28 nM; fold change (FC) [5]: 1.4
14 | COCCCCC1CCc2cc([C@H]3CC[C@](N)(CO)C3)ccc2C1 (stereo in doubt; 13a) | 300 nM | 87% | 110 nM | 1.4 |  |  |  | 78% | fold change (FC) [20]: 1.7
15 | CCCCCSC[C@H]1CCc2cc([C@H]3CC[C@](N)(CO)C3)ccc2C1 |  |  |  |  |  | -29% | -41% |  | Activity [21]: 0%; Ct [22]: Bld; Activity [23]: 56%; Ct ([24]; in vivo, 0.5 mg/kg, 24 h, BLD = below limit of detection): Bld
16 | CCCCSC[C@@H]1CCc2cc([C@H]3CC[C@](N)(CO)C3)ccc2C1 |  |  |  |  |  | -28% | -46% |  | Activity [25]: 6%; Ct [26]: Bld; Activity [27]: 63%; concentration at 24 h [28]: 73 nM; half-life [29]: 27 h; fold change (FC) [30]: 1.1; Ratio [31]: 0.36
